Data reported in article PMC2882558 (Biopolymers, 2010).
Like-named read-outs stand apart in the source and are kept apart here. One block for each molecule: values may come before it. Square brackets hold non-standard residues; d marks the D form. Ends that are not written are not given here. Peptide text beside a SMILES is read from it. Nle = CCCC[C@H](N)C(=O)O

Experiments:
[1] = tested on: 20S proteasome; assay: Peptidase activities of 20S proteasome; assay type: biochemical, human; conditions: single peptides; not shown
How it was run: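 Human erythrocyte 20S CP, latent or 0.005% SDS-activated, 3 nM final; 50 mM Tris/HCl pH 8.0, DMSO ≤3% final. Test peptide preincubated 10 min at room temperature, then substrate added at 50 or 100 μM final: Suc-LLVY-MCA (ChT-L), Boc-LRR-MCA (T-L), Z-LLE-βNA (PGPH). Emission 460 nm every 2 min, ≤60 min, 37°C; nmol product/mg CP/s; ≥3 repeats across proteasome batches.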

[2] = tested on: 20S proteasome (CP) with PA28αβ activator; assay type: biochemical, human
How it was run: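 Human erythrocyte 20S CP (3 nM final) in 50 mM Tris/HCl pH 8.0 was pretreated with DMSO (≤3% final) or peptide, then mixed with purified human PA28αβ at set molar ratios. After 5 min preincubation, SucLLVY-MCA (50 or 100 μM final) was added. AMC fluorescence at 460 nm was read every 2 min for up to 60 min at 37°C. Activity was expressed as nmol AMC/mg CP/s, with ≥3 repeats using different proteasome batches.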

[3] = tested on: 20S proteasome activated with 0.005% SDS, ChT-L activity; assay: ChT-L peptidase activity of SDS-activated 20S proteasome; assay type: biochemical, human; conditions: 100% = DMSO solvent control
[4] = Solubility in NMR phosphate buffer; assay type: physicochemical; conditions: KH2PO4/Na2HPO4 buffer, pH 6.8 (NMR samples)

Molecule: CCCC[C@H](NC(=O)CNC(=O)[C@H](CCCCN)NC(=O)[C@@H](NC(=O)[C@H](CCC(=O)O)NC(=O)CNC(=O)[C@H](CCCNC(=N)N)NC(=O)[C@@H]1CCCN1C(=O)[C@H](CCCCN)NC(=O)[C@@H](N)CCCCN)[C@@H](C)O)C(=O)N[C@H](C(=O)N[C@@H](Cc1ccc(O)cc1)C(N)=O)[C@@H](C)CC [KKP] (H-KKPRGETKG[Nle]IY-NH2)
% of Ch-L activity, SDS-activated proteasome ([3]; 1 mM peptide): 107%
% of Ch-L activity, SDS-activated proteasome ([3]; 2 mM peptide): 115%
% of Ch-L activity, SDS-activated proteasome ([3]; 5 mM peptide): 108%
% of Ch-L activity, SDS-activated proteasome ([3]; 10 mM peptide): 106%

Molecule: N=C(N)NCCC[C@H](NC(=O)CN)C(=O)N[C@@H](CCCCN)C(=O)N[C@@H](CCCCN)C(=O)N[C@@H](CCCNC(=N)N)C(=O)N[C@@H](CCCNC(=N)N)C(=O)N[C@@H](CCC(N)=O)C(=O)N[C@@H](CCCNC(=N)N)C(=O)N[C@@H](CCCNC(=N)N)C(=O)N[C@@H](CCCNC(=N)N)C(=O)N1CCC[C@H]1C(=O)N[C@@H](CO)C(N)=O [Tat1]
Solubility in buffer [4]: not fully soluble

Molecule: IPRIEDGNNFGV
Effect on any of the peptidase activities of 20S proteasome [1]: did not substantially affect

Molecule: RKKRRQRRQDPI-NH2 [Tat2]
Solubility in buffer [4]: not fully soluble

Results, then the molecule that gave them:

Effect on any of the peptidase activities of 20S proteasome [1]: did not substantially affect
Molecule: IPKIEDGNDFGV

Activation of CP by PA28αβ (fold) ([2]; CP:PA28αβ molar ratio 1:1): approximately 2,5 x
Activation of CP by PA28αβ (fold) ([2]; CP:PA28αβ molar ratio 1:2): ~5 x
Activation of CP by PA28αβ (fold) ([2]; CP:PA28αβ molar ratio 1:4): ~8 x
Molecule: PA28αβ: purified human PA28αβ proteasome activator (BioMol Inc.)
